Assay results as given in ChEMBL document CHEMBL5705892, “MK-2206, an allosteric Akt inhibitor, enhances antitumor efficacy by standard chemotherapeutic agents or molecular targeted drugs in vitro and in vivo” (Mol Cancer Ther, 2010).
Calls of active or inactive are those of the source. The calls are words filed in the database; no cut-off is given here.

How the values were obtained:
HCC70 [1] = assay: Synergistic antiproliferative activity against human HCC70 cells assessed as combination index at ED50 treated 24 hrs prior to lapatinib and measured after 72 hrs by celltiter-glo assay; type: functional; conditions: time 96 hrs
NCI-H460 [2] = assay: Synergistic antiproliferative activity against human NCI-H460 cells assessed as combination index at ED50 measured after 72 hrs in presence of camptothecin by celltiter-glo assay; type: functional
A2780 [3] = assay: Cell cycle arrest in human A2780 cells assessed as increase in accumulation of cells at sub-G1 phase measured after 72 hrs in presence of camptothecin by propidium iodide staining based flow cytometry; type: functional
MDA-MB-468 [4] = assay: Synergistic antiproliferative activity against lapatinib pretreated human MDA-MB-468 cells assessed as combination index at ED75 measured after 72 hrs by celltiter-glo assay; type: functional
NCI-H460 [5] = assay: Synergistic antiproliferative activity against human NCI-H460 cells assessed as combination index at ED90 measured after 72 hrs in presence of 5-FU by celltiter-glo assay; type: functional
MDA-MB-468 [6] = assay: Synergistic antiproliferative activity against human MDA-MB-468 cells assessed as combination index at ED50 measured after 72 hrs in presence of docetaxel by celltiter-glo assay; type: functional
In short: (§1)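 Cells grown in RPMI 1640 with 10% heat-inactivated FBS at 37°C, 5% CO₂. Seeded at 2 to 3 × 10³ per well; drugs added 24 h later. […] Viability read as cellular ATP by CellTiter-Glo. CI calculated by Chou–Talalay from median-effect plots at ED50, ED75 and ED90.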

HCC1954 [7] = assay: Synergistic antiproliferative activity against human HCC1954 cells assessed as combination index at ED90 measured after 72 hrs in presence of lapatinib by celltiter-glo assay; type: functional; in short: as §1
[8] = target: RAC-alpha serine/threonine-protein kinase (Homo sapiens) (UniProt P31749); assay: Inhibition of AKT in human A-431 cells assessed as reduction in GSK3alpha/beta phosphorylation at S21/S9 residues at 5 umol/L measured after 5 hrs in presence of erlotinib by Western blot analysis; type: cell-based; conditions: dose 5.0 µmol/L
Sequence of RAC-alpha serine/threonine-protein kinase (Homo sapiens) (P31749 whole entry): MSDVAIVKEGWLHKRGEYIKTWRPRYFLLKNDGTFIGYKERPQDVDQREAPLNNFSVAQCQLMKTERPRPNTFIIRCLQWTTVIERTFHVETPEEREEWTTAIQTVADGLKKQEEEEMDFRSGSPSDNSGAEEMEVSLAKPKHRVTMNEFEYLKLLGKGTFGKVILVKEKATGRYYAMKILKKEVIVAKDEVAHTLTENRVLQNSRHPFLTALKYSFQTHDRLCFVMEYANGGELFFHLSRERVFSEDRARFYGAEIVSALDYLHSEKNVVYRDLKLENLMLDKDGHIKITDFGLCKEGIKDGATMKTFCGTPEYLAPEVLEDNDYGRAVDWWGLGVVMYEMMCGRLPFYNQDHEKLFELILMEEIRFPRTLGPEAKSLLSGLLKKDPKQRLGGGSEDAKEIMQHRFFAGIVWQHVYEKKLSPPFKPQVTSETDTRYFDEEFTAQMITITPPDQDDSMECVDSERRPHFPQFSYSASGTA
In short: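 Cells were lysed in Tris-HCl pH 7.5, 150 mM NaCl, 1% Triton X-100 with protease and phosphatase inhibitors. Lysates were run on SDS-PAGE, transferred to nitrocellulose and probed with phospho-specific antibodies.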

NCI-H460 [9] = assay: Antitumor activity against human NCI-H460 cells xenografted in CD1 nude mouse assessed as reduction in tumor volume at 120 mg/kg, po administered 3 times per week for 2 weeks by caliper method; type: functional, organism-based
In short: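 NCI-H460 cells were injected s.c. in Matrigel/PBS into CD1-nude mice (female in the carboplatin study). Mice were randomized at 0.2 cm³, n = 5. Carboplatin was given at 50 mg/kg or gemcitabine at 100 mg/kg, i.v. in saline, on days 0 and 7. MK-2206 (30% Captisol) was given at 120 mg/kg po on days 0, 2, 4, 7, 9, 11. Tumors measured by caliper twice weekly.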

HCC70 [10] = assay: Synergistic antiproliferative activity against human HCC70 cells assessed as combination index at ED50 measured after 72 hrs in presence of lapatinib by celltiter-glo assay; type: functional; in short: as §1
A2780 [11] = assay: Synergistic antiproliferative activity against human A2780 cells assessed as combination index at ED90 measured after 72 hrs in presence of doxorubicin by celltiter-glo assay; type: functional
In short: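 Cells were seeded at 2–3 × 10³ per well in RPMI 1640 with 10% FBS. At 24 h, MK-2206 and the partner drug were added simultaneously at constant concentration ratios spanning each agent's IC₅₀, for 72 h. Growth was read as cellular ATP by CellTiter-Glo. CI was taken from median-effect plots of each agent alone and in combination (Chou–Talalay), at ED₅₀, ED₇₅ and ED₉₀.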

NCI-H460 [12] = assay: Synergistic antiproliferative activity against human NCI-H460 cells assessed as combination index at ED75 measured after 72 hrs in presence of camptothecin by celltiter-glo assay; type: functional
[13] = Toxicity in human NCI-H292 cells xenografted CD-1 mouse assessed as weight loss at 120 mg/kg, po administered 3 times per week for 2 weeks starting 2 hrs post-erlotinib treatment and measured during compound dosing; type: organism-based; conditions: in vivo, 336 h
In short: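 NCI-H292 cells in 50% Matrigel/PBS injected s.c. into flank of female CD1-nude mice; dosing began after 2 wk at mean tumour 0.2 cm³, n = 5/group. […] Body weight and signs monitored; treatment ended day 16.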

NCI-H460 [14] = assay: Synergistic antiproliferative activity against human NCI-H460 cells assessed as combination index at ED75 measured after 72 hrs in presence of doxorubicin by celltiter-glo assay; type: functional
[15] = Toxicity in human PC-3 cells xenografted CD1 nude mouse assessed as body weight loss at 120 mg/kg, po administered 3 times per week for 2 weeks measured during compound dosing relative to control; type: organism-based; conditions: in vivo, 336 h
In short: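 Male CD1-nude mice with s.c. PC-3 tumours (50% Matrigel/50% PBS, left flank), randomized at mean 0.2 cm³, n=5/group, treated from 25 d post-implant. Body weight monitored versus vehicle-only controls.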

HCC1954 [16] = assay: Synergistic antiproliferative activity against lapatinib pretreated human HCC1954 cells assessed as combination index at ED50 measured after 72 hrs by celltiter-glo assay; type: functional
[17] = target: RAC-alpha serine/threonine-protein kinase (Homo sapiens) (UniProt P31749); assay: Inhibition of AKT phosphorylation at S473 residue in human NCI-H1993 cells at 3 umol/L measured after 4 to 24 hrs in presence of gemcitabine by MSD assay; conditions: time 4-24 hrs
NCI-H23 = assay: Synergistic antiproliferative activity against human NCI-H23 cells assessed as combination index at ED50 measured after 72 hrs in presence of erlotinib by celltiter-glo assay; type: functional
[18] = target: RAC-alpha serine/threonine-protein kinase (Homo sapiens) (UniProt P31749); assay: Inhibition of AKT in human HCC827 cells assessed as reduction in GSK3alpha/beta phosphorylation at S21/S9 residues at 5 umol/L measured after 5 hrs in presence of erlotinib by Western blot analysis; type: cell-based; conditions: dose 5.0 µmol/L
NCI-H460 [19] = assay: Synergistic antiproliferative activity against human NCI-H460 cells assessed as combination index at ED25 to ED90 measured after 72 hrs in presence of carboplatin by celltiter-glo assay; type: functional
HCC1954 [20] = assay: Synergistic antiproliferative activity against human HCC1954 cells assessed as combination index at ED90 treated 24 hrs prior to lapatinib and measured after 72 hrs by celltiter-glo assay; type: functional; conditions: time 96 hrs
ZR-75-1 = assay: Synergistic antiproliferative activity against human ZR-75-1 cells assessed as combination index at ED75 measured after 72 hrs in presence of docetaxel by celltiter-glo assay; type: functional
NCI-H1703 = assay: Induction of apoptosis in human NCI-H1703 cells assessed as fold induction of capsase-3/7 activity measured after 24 to 48 hrs in presence of gemcitabine by caspase-glo 3/7 assay; type: functional; conditions: time 24-48 hrs
MDA-MB-468 [21] = assay: Synergistic antiproliferative activity against human MDA-MB-468 cells assessed as combination index at ED50 measured after 96 hrs in presence of lapatinib by celltiter-glo assay; type: functional
BT-20 = assay: Synergistic antiproliferative activity against human BT-20 cells assessed as combination index at ED50 measured after 72 hrs in presence of docetaxel by celltiter-glo assay; type: functional; in short: as §1
HCC827 = assay: Synergistic antiproliferative activity against human HCC827 cells assessed as combination index at ED50 measured after 72 hrs in presence of erlotinib by celltiter-glo assay; type: functional; in short: as §1

For `Cl.NC1(c2ccc(-c3nc4ccn5c(=O)[nH]nc5c4cc3-c3ccccc3)cc2)CCC1`, the CI50 (HCC70 [1]) was 0.18, the CI50 (NCI-H460 [2]) was 0.39 and the Activity (A2780 [3]) was “Dose-Dependent Effect”. It also gave a CI75 (MDA-MB-468 [4]) of 0.18, a CI90 (NCI-H460 [5]) of 0.54 and a CI50 (MDA-MB-468 [6]) of 0.9. The CI90 (HCC1954 [7]) was 0.11, the inhibition [8] was “Active” and the Activity (NCI-H460 [9]) was “Active”. For the same molecule, the CI50 (HCC70 [10]) was 0.46, the CI90 (A2780 [11]) was 0.27 and the CI75 (NCI-H460 [12]) was 0.39. The Activity [13] was “Toxic”, the CI75 (NCI-H460 [14]) was 0.18 and the Activity [15] was 8%. For the same molecule, the CI50 (HCC1954 [16]) was 0.18, the inhibition [17] was “Active” and the CI50 (NCI-H23) was 0.32. The inhibition [18] was “Active”, the CI (NCI-H460 [19]) was 0.3 and the CI90 (HCC1954 [20]) was 0.18. For the same molecule, the CI75 (ZR-75-1) was 0.2, the “fold change (FC)” value (NCI-H1703) was 1.5 and the CI50 (MDA-MB-468 [21]) was 0.18. The CI50 (BT-20) was 1 and the CI50 (HCC827) was 0.39.
